Reference: ChEMBL document CHEMBL1132410, “5-Chloro-N-(4-methoxy-3-piperazin-1-yl- phenyl)-3-methyl-2-benzothiophenesulfon- amide (SB-271046): a potent, selective, and orally bioavailable 5-HT6 receptor antagonist” (J Med Chem, 1999)
One block for each compound: values may come before it.

Key:
[1] = target: 5-hydroxytryptamine receptor 6 (Homo sapiens, UniProt P50406); assay: Binding affinity against human cloned 5-hydroxytryptamine 6 receptor in HeLa cells using [3H]LSD; type: cell-based
Outline: (§1)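 Radioligand binding at human cloned receptors; cell hosts and radioligands as listed per line: 5-HT1A, 5-HT2A, 5-HT2B, 5-HT2C and 5-HT7 in HEK 293 cells; 5-HT1B, 5-HT1D, 5-HT1E, 5-HT1F, D2 and D3 in CHO cells; 5-HT6 in HeLa cells. Values are the mean of at least two determinations, each within 0.2 log unit of the mean.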

Homo sapiens = species: Homo sapiens; assay: Selectivity for 5-HT6 receptors with respect to the 5-HT1A, 5-HT1B, 5-HT1D, 5-HT1E, 5-HT1F, 5-HT2A, 5-HT2B, 5-HT2C, 5-HT4, 5-HT7, Alpha-1B, D2, D3 receptors.
[2] = target: T1, 5-hydroxytryptamine receptor 1A (Homo sapiens, UniProt P08908); assay: Compound was tested for its binding affinity against 5-hydroxytryptamine 1A receptor in human cloned receptors in HEK 293 cells using [3H]8-OH-DPAT; type: cell-based, HEK293; outline: as §1
T1 sequence (P08908 whole entry): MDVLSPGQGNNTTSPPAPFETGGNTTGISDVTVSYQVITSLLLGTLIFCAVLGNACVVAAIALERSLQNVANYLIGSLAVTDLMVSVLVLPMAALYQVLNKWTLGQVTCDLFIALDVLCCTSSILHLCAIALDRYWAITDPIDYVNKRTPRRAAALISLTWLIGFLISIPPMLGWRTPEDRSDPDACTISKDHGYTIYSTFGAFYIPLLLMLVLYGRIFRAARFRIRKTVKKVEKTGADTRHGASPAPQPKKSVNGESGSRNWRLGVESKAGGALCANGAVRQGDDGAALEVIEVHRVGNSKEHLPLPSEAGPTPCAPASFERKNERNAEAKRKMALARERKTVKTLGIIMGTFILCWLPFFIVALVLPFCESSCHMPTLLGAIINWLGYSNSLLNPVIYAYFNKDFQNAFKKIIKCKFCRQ

[3] = target: 5-hydroxytryptamine receptor 1B (Homo sapiens, UniProt P28222); assay: Compound was tested for its binding affinity against human cloned 5-hydroxytryptamine 1B receptor in CHO cells using [3H]5-HT; type: cell-based; outline: as §1
[4] = target: 5-hydroxytryptamine receptor 1D (Homo sapiens, UniProt P28221); assay: Compound was tested for its binding affinity against human cloned 5-hydroxytryptamine 1D receptor in CHO cells using [3H]5-HT; type: cell-based; outline: as §1
[5] = target: 5-hydroxytryptamine receptor 1E (Homo sapiens, UniProt P28566); assay: Compound was tested for its binding affinity against cloned human 5-hydroxytryptamine 1E receptor in CHO cells using [3H]-5-HT; type: cell-based; outline: as §1
[6] = target: 5-hydroxytryptamine receptor 2A (Homo sapiens, UniProt P28223); assay: Compound was tested for its binding affinity against 5-hydroxytryptamine 2A receptor in human cloned receptors in HEK 293 cells using [3H]ketanserin; type: cell-based, HEK293; outline: as §1
[7] = target: T2, 5-hydroxytryptamine receptor 1F (Homo sapiens, UniProt P30939); assay: Compound was tested for its binding affinity against 5-hydroxytryptamine 1F receptor in human cloned receptors in CHO cells using [3H]5-HT; type: cell-based; outline: as §1
T2 sequence (P30939 whole entry): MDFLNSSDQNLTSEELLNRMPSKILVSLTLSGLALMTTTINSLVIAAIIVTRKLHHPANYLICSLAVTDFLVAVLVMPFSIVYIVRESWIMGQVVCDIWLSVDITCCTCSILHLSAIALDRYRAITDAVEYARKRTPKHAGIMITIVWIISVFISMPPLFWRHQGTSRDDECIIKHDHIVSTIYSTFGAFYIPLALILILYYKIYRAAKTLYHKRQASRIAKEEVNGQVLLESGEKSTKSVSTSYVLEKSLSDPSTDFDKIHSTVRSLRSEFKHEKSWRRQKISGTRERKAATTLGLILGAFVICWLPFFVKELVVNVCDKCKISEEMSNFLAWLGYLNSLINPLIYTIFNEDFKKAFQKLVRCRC

[8] = target: 5-hydroxytryptamine receptor 2B (Homo sapiens, UniProt P41595); assay: Compound was tested for its binding affinity against cloned human 5-hydroxytryptamine 2B receptor in HEK 293 cells using [3H]5-HT; type: cell-based, HEK293; outline: as §1
[9] = target: 5-hydroxytryptamine receptor 4 (Homo sapiens, UniProt Q13639); assay: Compound was tested for its binding affinity against 5-hydroxytryptamine 4 receptor
[10] = target: 5-hydroxytryptamine receptor 7 (Homo sapiens, UniProt P34969); assay: Compound was tested for its binding affinity against human cloned 5-hydroxytryptamine 7 receptor in HEK 293 cells using [3H]5-CT; type: cell-based, HEK293; outline: as §1
[11] = target: T3, Alpha-1B adrenergic receptor (Homo sapiens, UniProt P35368); assay: Compound was tested for its binding affinity against adrenergic Alpha-1B adrenergic receptor
T3 sequence (P35368 whole entry): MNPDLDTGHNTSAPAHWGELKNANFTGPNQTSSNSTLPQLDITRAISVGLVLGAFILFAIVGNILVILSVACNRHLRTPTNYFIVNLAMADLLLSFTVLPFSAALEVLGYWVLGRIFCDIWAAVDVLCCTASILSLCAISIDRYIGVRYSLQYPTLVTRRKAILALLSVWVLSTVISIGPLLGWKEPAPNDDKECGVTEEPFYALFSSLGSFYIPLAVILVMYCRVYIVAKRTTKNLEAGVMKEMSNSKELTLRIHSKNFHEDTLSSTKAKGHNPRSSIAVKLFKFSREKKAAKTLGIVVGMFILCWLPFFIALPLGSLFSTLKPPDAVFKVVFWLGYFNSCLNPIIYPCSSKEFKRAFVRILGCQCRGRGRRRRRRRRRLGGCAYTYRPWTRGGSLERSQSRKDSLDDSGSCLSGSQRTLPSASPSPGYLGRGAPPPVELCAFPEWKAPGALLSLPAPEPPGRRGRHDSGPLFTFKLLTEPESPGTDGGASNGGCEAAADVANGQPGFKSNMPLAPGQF

Cytochrome P450 1A2 = target: T4, Cytochrome P450 1A2 (Homo sapiens, UniProt P05177); assay: Inhibition of human cytochrome P450 1A2 activity as caffeine N3 demethylation (500 uM); type: ADME
T4 sequence (P05177 whole entry): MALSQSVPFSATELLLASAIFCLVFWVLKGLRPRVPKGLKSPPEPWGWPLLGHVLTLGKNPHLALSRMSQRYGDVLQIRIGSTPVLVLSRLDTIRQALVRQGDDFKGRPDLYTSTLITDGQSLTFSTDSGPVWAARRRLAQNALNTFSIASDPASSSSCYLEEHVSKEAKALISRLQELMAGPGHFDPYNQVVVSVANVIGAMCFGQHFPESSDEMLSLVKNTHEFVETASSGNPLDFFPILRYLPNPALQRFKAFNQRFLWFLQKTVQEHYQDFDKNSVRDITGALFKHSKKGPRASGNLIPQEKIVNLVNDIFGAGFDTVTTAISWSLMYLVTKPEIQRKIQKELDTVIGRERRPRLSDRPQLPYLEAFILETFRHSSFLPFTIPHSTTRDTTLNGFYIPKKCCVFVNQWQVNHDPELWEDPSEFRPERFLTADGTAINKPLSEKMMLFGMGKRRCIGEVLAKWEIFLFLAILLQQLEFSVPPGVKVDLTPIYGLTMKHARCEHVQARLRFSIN
Outline: (§2)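 Heterologously expressed human CYP isoforms in isoform-selective assays, with substrate at its Km. CYP1A2: caffeine N3-demethylation (500 μM). CYP2C9: tolbutamide methylhydroxylation (100 μM). CYP2C19: S-mephenytoin 4-hydroxylation (100 μM). CYP2D6: bufuralol 1'-hydroxylation (10 μM). CYP3A4: total cyclosporin oxidation (1 μM). IC50 is the mean of duplicate determinations, agreeing within 10%.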

Cytochrome P450 2C19 = Cytochrome P450 2C19 (Homo sapiens, UniProt P33261); assay: Inhibition of human cytochrome P450 2C19 as S-mephenytoin-4-hydroxylation (100 uM); type: ADME; outline: as §2
Cytochrome P450 2C9 = Cytochrome P450 2C9 (Homo sapiens, UniProt P11712); assay: Inhibitory potential of human cytochrome P450 2C9 as Tolbutamide methylhydroxylation (100 uM); type: ADME; outline: as §2
Cytochrome P450 2D6 = Cytochrome P450 2D6 (Homo sapiens, UniProt P10635); assay: Inhibition of human cytochrome P450 2D6 as bufuralol 1''-hydroxylation (10 uM); type: ADME; outline: as §2
Cytochrome P450 3A4 = Cytochrome P450 3A4 (Homo sapiens, UniProt P08684); assay: Inhibition of human cytochrome P450 3A4 as total cyclosporin oxidation (1 uM); type: ADME
Outline: as §2, with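 “μM).” for “μM). IC50 is the mean of duplicate determinations, agreeing within 10%.”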

D(3) dopamine receptor = D(3) dopamine receptor (Homo sapiens, UniProt P35462); assay: Compound was tested for its binding affinity against Dopamine receptor D3 in human cloned receptors in CHO cells using [125 I]iodosulpride; type: cell-based; outline: as §1
D(2) dopamine receptor = D(2) dopamine receptor (Homo sapiens, UniProt P14416); assay: Compound was tested for its binding affinity against Dopamine receptor D2 in human cloned receptors in CHO cells using [125 I]iodosulpride; type: cell-based; outline: as §1
[12] = target: T5, 5-hydroxytryptamine receptor 2C (Homo sapiens, UniProt P28335); assay: Compound was tested for its binding affinity against human cloned 5-hydroxytryptamine 2C receptor in HEK 293 cells using [3H]mesulergine; type: cell-based, HEK293; outline: as §1
T5 sequence (P28335 whole entry): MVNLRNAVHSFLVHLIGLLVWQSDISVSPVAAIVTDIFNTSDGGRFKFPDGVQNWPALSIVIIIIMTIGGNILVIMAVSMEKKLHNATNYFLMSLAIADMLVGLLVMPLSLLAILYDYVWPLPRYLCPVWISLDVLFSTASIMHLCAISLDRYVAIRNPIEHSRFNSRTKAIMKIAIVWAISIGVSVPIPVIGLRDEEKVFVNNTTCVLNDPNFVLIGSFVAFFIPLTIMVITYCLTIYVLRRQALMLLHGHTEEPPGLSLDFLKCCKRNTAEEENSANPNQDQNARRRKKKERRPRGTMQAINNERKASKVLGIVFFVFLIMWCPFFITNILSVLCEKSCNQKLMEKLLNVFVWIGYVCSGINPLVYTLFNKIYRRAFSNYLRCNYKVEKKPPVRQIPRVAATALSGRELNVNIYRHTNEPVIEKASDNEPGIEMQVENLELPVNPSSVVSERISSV

5-hydroxytryptamine receptor 6, sequence (P50406 whole entry): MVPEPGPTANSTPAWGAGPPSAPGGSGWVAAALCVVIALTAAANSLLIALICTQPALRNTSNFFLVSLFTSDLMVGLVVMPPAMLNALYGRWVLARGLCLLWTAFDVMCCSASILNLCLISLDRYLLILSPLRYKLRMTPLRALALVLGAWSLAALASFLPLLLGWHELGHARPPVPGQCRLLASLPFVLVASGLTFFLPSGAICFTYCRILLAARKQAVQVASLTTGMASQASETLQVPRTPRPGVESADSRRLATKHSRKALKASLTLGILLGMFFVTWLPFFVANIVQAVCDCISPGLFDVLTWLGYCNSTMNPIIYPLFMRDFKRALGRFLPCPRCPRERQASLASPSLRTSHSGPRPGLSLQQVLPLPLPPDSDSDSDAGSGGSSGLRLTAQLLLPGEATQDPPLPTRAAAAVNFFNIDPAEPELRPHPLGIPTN
5-hydroxytryptamine receptor 2B, sequence (P41595 whole entry): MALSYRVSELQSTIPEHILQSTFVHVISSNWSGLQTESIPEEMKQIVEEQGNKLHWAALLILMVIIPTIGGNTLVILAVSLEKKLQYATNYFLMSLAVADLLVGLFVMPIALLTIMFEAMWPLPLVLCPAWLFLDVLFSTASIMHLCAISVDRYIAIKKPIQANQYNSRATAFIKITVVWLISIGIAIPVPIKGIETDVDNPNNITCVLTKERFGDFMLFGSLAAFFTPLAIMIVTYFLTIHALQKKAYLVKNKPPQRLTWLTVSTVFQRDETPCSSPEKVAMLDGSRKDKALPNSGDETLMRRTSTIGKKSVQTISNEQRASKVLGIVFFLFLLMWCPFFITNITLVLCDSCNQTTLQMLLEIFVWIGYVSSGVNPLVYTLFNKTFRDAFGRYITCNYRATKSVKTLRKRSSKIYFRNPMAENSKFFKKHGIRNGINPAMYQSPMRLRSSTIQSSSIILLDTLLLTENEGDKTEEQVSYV
Cytochrome P450 3A4, sequence (P08684 whole entry): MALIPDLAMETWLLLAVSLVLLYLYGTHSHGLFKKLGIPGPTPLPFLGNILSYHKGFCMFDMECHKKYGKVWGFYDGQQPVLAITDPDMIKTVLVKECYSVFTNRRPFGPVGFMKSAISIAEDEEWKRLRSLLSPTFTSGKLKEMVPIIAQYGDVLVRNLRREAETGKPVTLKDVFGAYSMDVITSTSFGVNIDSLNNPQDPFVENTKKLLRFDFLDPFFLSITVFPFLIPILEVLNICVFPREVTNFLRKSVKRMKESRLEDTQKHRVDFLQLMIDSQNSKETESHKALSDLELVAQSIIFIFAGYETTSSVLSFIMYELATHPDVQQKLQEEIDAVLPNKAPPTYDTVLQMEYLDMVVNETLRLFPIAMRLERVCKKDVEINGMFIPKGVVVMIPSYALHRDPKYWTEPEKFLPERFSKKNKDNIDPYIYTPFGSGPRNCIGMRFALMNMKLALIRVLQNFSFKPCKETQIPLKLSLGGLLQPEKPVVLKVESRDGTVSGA
D(2) dopamine receptor, sequence (P14416 whole entry): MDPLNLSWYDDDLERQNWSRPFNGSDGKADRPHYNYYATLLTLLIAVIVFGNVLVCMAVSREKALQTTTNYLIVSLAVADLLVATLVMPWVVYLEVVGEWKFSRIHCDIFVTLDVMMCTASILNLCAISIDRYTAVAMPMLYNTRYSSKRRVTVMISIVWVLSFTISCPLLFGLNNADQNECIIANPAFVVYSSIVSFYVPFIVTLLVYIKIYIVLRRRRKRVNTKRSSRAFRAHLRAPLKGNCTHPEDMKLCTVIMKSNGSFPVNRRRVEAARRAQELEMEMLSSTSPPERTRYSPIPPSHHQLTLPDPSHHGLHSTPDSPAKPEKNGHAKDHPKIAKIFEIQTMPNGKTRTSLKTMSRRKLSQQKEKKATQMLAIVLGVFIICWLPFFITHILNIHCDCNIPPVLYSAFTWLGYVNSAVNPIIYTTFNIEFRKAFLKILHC
Cytochrome P450 2C19, sequence (P33261 whole entry): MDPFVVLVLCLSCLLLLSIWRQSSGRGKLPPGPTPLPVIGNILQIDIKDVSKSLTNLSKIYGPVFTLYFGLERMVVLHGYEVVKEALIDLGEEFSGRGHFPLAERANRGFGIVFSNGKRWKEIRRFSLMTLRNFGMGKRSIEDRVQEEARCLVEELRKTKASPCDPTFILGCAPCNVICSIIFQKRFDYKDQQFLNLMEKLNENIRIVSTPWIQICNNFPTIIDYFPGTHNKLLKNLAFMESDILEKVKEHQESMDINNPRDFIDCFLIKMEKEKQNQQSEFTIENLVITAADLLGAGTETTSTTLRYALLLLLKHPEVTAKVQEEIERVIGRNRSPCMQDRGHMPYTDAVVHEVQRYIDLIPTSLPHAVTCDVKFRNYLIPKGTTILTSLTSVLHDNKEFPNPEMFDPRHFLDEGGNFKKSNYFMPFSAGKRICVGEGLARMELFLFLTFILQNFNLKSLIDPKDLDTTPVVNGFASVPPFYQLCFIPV
5-hydroxytryptamine receptor 4, sequence (Q13639 whole entry): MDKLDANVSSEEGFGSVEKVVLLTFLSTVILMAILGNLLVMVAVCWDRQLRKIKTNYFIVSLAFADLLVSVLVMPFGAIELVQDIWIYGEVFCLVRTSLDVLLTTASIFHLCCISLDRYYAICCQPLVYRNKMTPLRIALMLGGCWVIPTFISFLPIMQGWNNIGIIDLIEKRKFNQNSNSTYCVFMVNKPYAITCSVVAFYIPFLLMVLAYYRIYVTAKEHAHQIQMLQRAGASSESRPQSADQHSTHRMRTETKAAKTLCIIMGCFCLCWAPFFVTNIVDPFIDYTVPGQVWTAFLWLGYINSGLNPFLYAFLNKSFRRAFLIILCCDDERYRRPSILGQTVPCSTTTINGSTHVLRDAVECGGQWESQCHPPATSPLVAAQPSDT
5-hydroxytryptamine receptor 1B, sequence (P28222 whole entry): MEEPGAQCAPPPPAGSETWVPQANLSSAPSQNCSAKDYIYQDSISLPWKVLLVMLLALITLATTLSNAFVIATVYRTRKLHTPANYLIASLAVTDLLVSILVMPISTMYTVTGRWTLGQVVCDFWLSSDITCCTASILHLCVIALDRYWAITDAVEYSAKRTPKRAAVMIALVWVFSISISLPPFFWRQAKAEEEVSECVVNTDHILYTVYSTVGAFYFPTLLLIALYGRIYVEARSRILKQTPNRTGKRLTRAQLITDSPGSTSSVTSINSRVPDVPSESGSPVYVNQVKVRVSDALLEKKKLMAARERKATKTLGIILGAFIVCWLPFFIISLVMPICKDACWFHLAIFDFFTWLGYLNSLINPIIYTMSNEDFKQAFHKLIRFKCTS
5-hydroxytryptamine receptor 1E, sequence (P28566 whole entry): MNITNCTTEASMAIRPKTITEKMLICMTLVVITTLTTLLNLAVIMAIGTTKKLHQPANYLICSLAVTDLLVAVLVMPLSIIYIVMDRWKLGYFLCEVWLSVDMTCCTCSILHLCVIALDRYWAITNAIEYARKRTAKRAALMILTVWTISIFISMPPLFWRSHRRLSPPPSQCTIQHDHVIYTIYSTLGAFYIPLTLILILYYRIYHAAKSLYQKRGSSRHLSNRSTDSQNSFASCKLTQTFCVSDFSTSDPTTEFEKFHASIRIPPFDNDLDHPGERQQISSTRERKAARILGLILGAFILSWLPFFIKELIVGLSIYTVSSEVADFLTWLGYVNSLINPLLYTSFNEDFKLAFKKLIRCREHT
5-hydroxytryptamine receptor 2A, sequence (P28223 whole entry): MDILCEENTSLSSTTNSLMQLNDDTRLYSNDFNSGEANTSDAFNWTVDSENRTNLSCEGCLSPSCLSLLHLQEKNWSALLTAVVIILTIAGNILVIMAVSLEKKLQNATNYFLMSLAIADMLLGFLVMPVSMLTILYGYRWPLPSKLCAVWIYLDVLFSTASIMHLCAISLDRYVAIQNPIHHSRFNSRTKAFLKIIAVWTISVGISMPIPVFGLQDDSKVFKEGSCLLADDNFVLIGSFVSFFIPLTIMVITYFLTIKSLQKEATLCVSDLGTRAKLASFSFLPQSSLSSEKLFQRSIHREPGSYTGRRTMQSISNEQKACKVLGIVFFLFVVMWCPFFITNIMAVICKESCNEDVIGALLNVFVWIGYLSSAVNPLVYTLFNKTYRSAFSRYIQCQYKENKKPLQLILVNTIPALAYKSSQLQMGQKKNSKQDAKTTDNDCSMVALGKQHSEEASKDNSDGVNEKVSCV
5-hydroxytryptamine receptor 7, sequence (P34969 whole entry): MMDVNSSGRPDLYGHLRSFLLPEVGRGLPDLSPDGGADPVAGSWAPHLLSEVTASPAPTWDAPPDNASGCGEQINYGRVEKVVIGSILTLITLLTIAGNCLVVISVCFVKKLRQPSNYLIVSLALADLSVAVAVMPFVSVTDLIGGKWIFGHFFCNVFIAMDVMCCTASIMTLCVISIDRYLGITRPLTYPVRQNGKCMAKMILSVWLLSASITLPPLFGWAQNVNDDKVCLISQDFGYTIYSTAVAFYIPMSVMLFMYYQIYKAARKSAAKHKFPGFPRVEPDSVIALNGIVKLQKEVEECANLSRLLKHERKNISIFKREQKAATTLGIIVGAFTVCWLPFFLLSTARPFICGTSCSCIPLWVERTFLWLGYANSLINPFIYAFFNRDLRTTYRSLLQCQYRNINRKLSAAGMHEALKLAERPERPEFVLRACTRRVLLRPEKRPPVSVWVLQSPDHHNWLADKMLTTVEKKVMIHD
D(3) dopamine receptor, sequence (P35462 whole entry): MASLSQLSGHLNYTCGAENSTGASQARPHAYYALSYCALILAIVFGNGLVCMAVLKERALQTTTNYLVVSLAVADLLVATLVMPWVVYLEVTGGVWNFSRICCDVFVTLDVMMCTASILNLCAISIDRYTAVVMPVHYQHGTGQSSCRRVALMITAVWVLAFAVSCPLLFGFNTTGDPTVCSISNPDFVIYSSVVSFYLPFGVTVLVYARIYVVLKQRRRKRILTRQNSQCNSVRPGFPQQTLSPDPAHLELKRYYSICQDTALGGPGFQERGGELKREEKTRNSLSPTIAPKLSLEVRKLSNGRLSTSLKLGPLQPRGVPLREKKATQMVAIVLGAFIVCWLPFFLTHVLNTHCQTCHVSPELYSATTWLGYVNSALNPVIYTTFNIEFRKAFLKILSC

Compound: COc1ccc(NS(=O)(=O)c2ccc(Br)cc2)cc1N1CCN(C)CC1
Ki [2]: 251 nM
Ki [3]: 398 nM
Ki [4]: 251 nM
Ki [5]: 1580 nM
Ki [6]: 1260 nM
Ki [7]: 316 nM
Ki [8]: 631 nM
Ki [9]: 2510 nM
Ki [10]: 2510 nM
Ki [1]: 5.01 nM
Ki [11]: 2510 nM
IC50 (Cytochrome P450 1A2): 10000 nM
IC50 (Cytochrome P450 2C19): 46000 nM
IC50 (Cytochrome P450 2C9): > 100000 nM
IC50 (Cytochrome P450 2D6): 11000 nM
IC50 (Cytochrome P450 3A4): 6000 nM
Ki (D(3) dopamine receptor): 794 nM
Ki (D(2) dopamine receptor): 3980 nM
Ki [12]: 1000 nM

Compound: COc1ccc(NS(=O)(=O)c2c(F)c(Br)cc(F)c2Br)cc1N1CCN(C)CC1
Ki [1]: 3.16 nM
Selectivity (Homo sapiens): > 300

Compound: COc1ccc(NS(=O)(=O)c2cccc(C#N)c2)cc1N1CCN(C)CC1
Ki [1]: 63.1 nM

Compound: COc1ccc(NS(=O)(=O)c2cccc(I)c2)cc1N1CCN(C)CC1
Ki [1]: 0.794 nM
Selectivity (Homo sapiens): > 200

Compound: COc1ccc(NS(=O)(=O)c2cc(Cl)cc(Cl)c2)cc1N1CCN(C)CC1
Ki [1]: 2 nM
Selectivity (Homo sapiens): > 100

Other lines, results leading:

Ki [1]: 12.6 nM
Compound: CNc1cc(NS(=O)(=O)c2ccc(N)cc2)cc(NC)n1

Ki [1]: 1.26 nM
Selectivity (Homo sapiens): > 300
Compound: COc1ccc(NS(=O)(=O)c2c(C)sc3ccc(Cl)cc23)cc1N1CCN(C)CC1
